According to ChEMBL document CHEMBL2057142, “Discovery and optimization of novel fatty acid transport protein 1 (FATP1) inhibitors” (Bioorg Med Chem Lett, 2012):

Assays:
[1] = target: Long-chain fatty acid transport protein 1 (Homo sapiens, UniProt Q6PCB7); test: Inhibition of human recombinant FATP1 acyl-coA synthetase activity using [14C]oleic acid as substrate
[2] = target: Long-chain fatty acid transport protein 1 (Mus musculus, UniProt Q60714); test: Inhibition of mouse recombinant FATP1 acyl-coA synthetase activity using [14C]oleic acid as substrate
Chain of Long-chain fatty acid transport protein 1 (Mus musculus, UniProt Q60714) (Q60714 whole entry): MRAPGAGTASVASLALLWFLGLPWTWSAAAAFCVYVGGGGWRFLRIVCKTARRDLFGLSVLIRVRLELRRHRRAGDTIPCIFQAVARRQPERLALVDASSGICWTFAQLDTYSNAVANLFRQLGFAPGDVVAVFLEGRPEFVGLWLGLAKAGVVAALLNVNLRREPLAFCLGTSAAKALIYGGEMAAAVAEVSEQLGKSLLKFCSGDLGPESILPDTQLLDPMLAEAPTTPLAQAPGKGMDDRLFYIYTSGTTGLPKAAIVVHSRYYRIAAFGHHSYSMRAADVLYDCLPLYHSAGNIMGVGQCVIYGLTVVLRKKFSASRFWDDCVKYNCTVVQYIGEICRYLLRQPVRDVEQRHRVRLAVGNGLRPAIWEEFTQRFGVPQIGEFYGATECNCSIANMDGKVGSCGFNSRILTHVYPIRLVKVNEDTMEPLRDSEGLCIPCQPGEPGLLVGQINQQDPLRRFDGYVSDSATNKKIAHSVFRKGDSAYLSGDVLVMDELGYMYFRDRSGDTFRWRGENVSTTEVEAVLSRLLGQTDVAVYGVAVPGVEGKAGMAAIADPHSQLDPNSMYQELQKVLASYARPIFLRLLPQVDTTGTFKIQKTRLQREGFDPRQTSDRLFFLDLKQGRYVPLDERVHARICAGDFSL

[3] = Metabolic stability in rat blood assessed as compound remaining after 2 hrs; type: ADME, tissue-based; conditions: read-out: Stability
In short: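 Test compound incubated with rat blood for 2 h; parent compound remaining (%) measured.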

[4] = (§1) Tmax in rat at 10 mg/kg, po; type: ADME, organism-based; design: dose 10 mg/kg, route oral; conditions: in vivo
In short: (§2)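 Rats dosed orally at 10 mg/kg in DMA/PG/(20% HPβCD in saline) 10:10:80; plasma levels measured, values averaged from two rats.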

[5] = (§3) Cmax in rat at 10 mg/kg, po; type: ADME, organism-based; design: dose 10 mg/kg, route oral; conditions: in vivo; in short: as §2
[6] = (§4) AUC in rat at 10 mg/kg, po; type: ADME, organism-based, Plasma; design: dose 10 mg/kg, route oral; conditions: plasma; in short: as §2
[7] = (§5) Half life in rat at 1 mg/kg, iv; type: ADME, organism-based; design: dose 1 mg/kg, route intravenous; conditions: in vivo
In short: (§6)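 Intravenous dosing to rats at 1 mg/kg in DMA/PG/(20% HPβCD in saline) 10:10:80; plasma pharmacokinetic parameters averaged from two rats.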

[8] = Clearance in rat at 1 mg/kg, iv; type: ADME, organism-based; design: dose 1 mg/kg, route intravenous; conditions: in vivo; in short: as §6
[9] = Volume of distribution in rat at 1 mg/kg, iv; type: ADME, organism-based; design: dose 1 mg/kg, route intravenous; conditions: in vivo; in short: as §6
[10] = Oral bioavailability in rat at 10 mg/kg; type: ADME, organism-based; conditions: in vivo; in short: as §2
[11] = target: Long-chain fatty acid transport protein 1 (Mus musculus) (UniProt Q60714); test: Inhibition of mouse recombinant FATP1 acyl-coA synthetase activity using [14C]oleic acid as substrate at 10 uM
Chain of Long-chain fatty acid transport protein 1 (Mus musculus) (Q60714 whole entry, looked up): as the sequence (Q60714 whole entry) above
In short: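 Same radiometric acyl-CoA synthetase assay with 10 μM [1-¹⁴C] oleic acid, 0.5 mM ATP, 0.5 mM CoA, 5 mM MgCl₂ in Tris-HCl pH 7.4 buffer with Triton X-100 and DTT; test compound at 10 μM, read-out as percent inhibition of ACS activity.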

[12] = system: Rattus norvegicus; test: as §1; type: ADME, organism-based; design: dose 10 mg/kg, route oral; conditions: in vivo, BLD = below limit of detection; in short: as §2
[13] = system: Rattus norvegicus; test: as §3; type: ADME, organism-based; design: dose 10 mg/kg, route oral; conditions: in vivo, BLD = below limit of detection; in short: as §2
[14] = system: Rattus norvegicus; test: as §4; type: ADME, organism-based, Plasma; design: dose 10 mg/kg, route oral; conditions: in vivo, BLD = below limit of detection; in short: as §2
[15] = system: Rattus norvegicus; test: as §5; type: ADME, organism-based; design: dose 1 mg/kg, route intravenous; conditions: in vivo, BLD = below limit of detection; in short: as §6
[16] = system: Blood; test: Drug metabolism in rat blood assessed as 1-(2-((4-ethyl-5-((phenylamino)methyl)-4H-1,2,4-triazol-3-ylthio)methyl)benzo[d]oxazol-5-yl)propan-1-ol formation; type: ADME, tissue-based
[17] = system: Mus musculus; test: Drug metabolism in iv dosed mouse assessed as 2-(4-ethyl-5-((phenylamino)methyl)-4H-1,2,4-triazol-3-ylthio)acetic acid formation after 5 mins by LC/MS/MS analysis; type: ADME, organism-based; conditions: in vivo
In short: (§7)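 Compound dosed intravenously to mouse; blood sampled at 5 min and metabolites identified by LC–MS/MS analysis.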

[18] = system: Mus musculus; test: Drug metabolism in iv dosed mouse assessed as 2-(4-ethyl-5-((phenylamino)methyl)-4H-1,2,4-triazol-3-ylthio)-N-(4-(1-hydroxypropyl)phenyl)acetamide formation after 5 mins by LC/MS/MS analysis; type: ADME, organism-based; conditions: in vivo; in short: as §7

Chain of Long-chain fatty acid transport protein 1 (Homo sapiens, UniProt Q6PCB7) (Q6PCB7 whole entry): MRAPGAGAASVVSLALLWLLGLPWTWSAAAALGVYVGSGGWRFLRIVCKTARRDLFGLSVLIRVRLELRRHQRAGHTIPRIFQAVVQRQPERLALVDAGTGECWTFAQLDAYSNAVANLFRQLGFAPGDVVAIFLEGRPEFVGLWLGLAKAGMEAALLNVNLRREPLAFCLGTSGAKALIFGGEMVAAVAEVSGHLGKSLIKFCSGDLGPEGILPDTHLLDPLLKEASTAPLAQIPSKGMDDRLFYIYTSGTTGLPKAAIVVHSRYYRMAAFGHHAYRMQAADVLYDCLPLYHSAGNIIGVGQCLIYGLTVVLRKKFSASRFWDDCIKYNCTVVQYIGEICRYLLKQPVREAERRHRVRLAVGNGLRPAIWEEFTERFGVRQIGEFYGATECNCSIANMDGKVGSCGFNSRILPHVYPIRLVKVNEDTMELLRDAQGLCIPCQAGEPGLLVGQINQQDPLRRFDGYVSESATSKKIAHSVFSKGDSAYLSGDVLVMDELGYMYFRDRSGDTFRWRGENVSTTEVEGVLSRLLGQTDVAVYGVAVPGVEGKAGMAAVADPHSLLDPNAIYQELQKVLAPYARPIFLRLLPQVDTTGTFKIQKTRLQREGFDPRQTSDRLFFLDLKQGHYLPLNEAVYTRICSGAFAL

SMILES | IC50 [1] [nM] | IC50 [2] [nM] | further results
C=CCn1c(CNc2ccccc2)nnc1SCC(=O)Nc1ccc(OC)cc1 | 6600 | > 10000 | 
CCn1c(CNc2ccccc2)nnc1SCC(=O)Nc1ccc(C(=O)c2ccccc2)cc1 | > 1000 | > 10000 | 
CCn1c(CNc2ccccc2)nnc1SCC(=O)Nc1ccc(C(=O)O)cc1 | > 1000 | > 10000 | 
CCn1c(CNc2ccccc2)nnc1SCc1nc2cc(OC(F)(F)F)ccc2o1 | 100 | 91 | remaining at 2 h [3]: 100%; Tmax [4]: 19.8 min; Cmax [5]: 190 ng/mL; AUC [6]: 200 ng·h/mL; half-life [7]: 61.2 min; clearance [8]: 52 mL/min/kg; Vd [9]: 1.73 L/kg; bioavailability [10]: 5.4%
CC/C(=N/O)c1ccc2oc(CSc3nnc(CNc4ccccc4)n3CC)nc2c1 | 260 | 200 | remaining at 2 h [3]: 100%
CCn1c(CNc2ccccc2)nnc1SCC(=O)Nc1ccc(C(C)=O)cc1 | > 1000 |  | inhibition [11]: 63%
CCC(=O)c1ccc2oc(CSc3nnc(CNc4ccccc4)n3CC)nc2c1 | 190 | 360 | remaining at 2 h [3]: 8.9%; Tmax [12]: BLD; Cmax [13]: BLD; AUC [14]: BLD; t1/2 [15]: BLD; clearance [8]: 378 mL/min/kg; Vd [9]: 2.69 L/kg; Drug metabolism [16]: Active
CCC(=O)c1ccc2oc(CS(=O)(=O)c3nnc(CNc4ccccc4)n3CC)nc2c1 | 1670 | 11900 | remaining at 2 h [3]: 44%
CCOC(=O)c1ccc2oc(CSc3nnc(CNc4ccccc4)n3CC)nc2c1 | 680 | 840 | remaining at 2 h [3]: 0%
CCn1nnc(-c2ccc(NC(=O)CSc3nnc(CNc4ccccc4)n3CC)cc2)n1 | > 1000 | > 10000 | 
CCn1c(CNc2ccccc2)nnc1SCC(=O)Nc1ccc(C(=O)OC)cc1 | 540 |  | inhibition [11]: 56%
CCn1c(CNc2ccccc2)nnc1SCC(=O)Nc1ccc(C(=O)OC(C)(C)C)cc1 | > 1000 | > 10000 | 
CCOC(=O)c1ccc2c(c1)CCN2C(=O)CSc1nnc(CNc2ccccc2)n1CC | > 1000 | > 10000 | 
CCn1c(CNc2ccccc2)nnc1SCc1nc2cc(F)ccc2o1 | > 1000 | 7800 | 
CCC(O)c1ccc2oc(CSc3nnc(CNc4ccccc4)n3CC)nc2c1 (stereo not drawn) | > 1000 | 3700 | remaining at 2 h [3]: 80%
CCn1c(CNc2ccccc2)nnc1SCC(=O)Nc1ccccc1 | > 1000 | > 10000 | 
CCNC(=O)c1ccc(NC(=O)CSc2nnc(CNc3ccccc3)n2CC)cc1 | > 1000 | > 10000 | 
CCOC(=O)c1ccc2c(c1)CCCN2C(=O)CSc1nnc(CNc2ccccc2)n1CC | > 1000 | 2900 | 
CCn1c(CNc2ccccc2)nnc1SCc1nc2cc(C(=O)C(C)C)ccc2o1 | 600 | 520 | remaining at 2 h [3]: 42%
CCC(=O)c1ccc2nc(CSc3nnc(CNc4ccccc4)n3CC)oc2c1 | 900 | 1200 | remaining at 2 h [3]: 35%
CCn1c(CNc2ccccc2)nnc1SCC(=O)Nc1ccc(Cl)cc1 | > 1000 | > 10000 | 

SMILES | IC50 [1] [nM] | IC50 [2] [nM] | further results
CC/C(=N/OC)c1ccc2oc(CSc3nnc(CNc4ccccc4)n3CC)nc2c1 | > 1000 | > 10000 | 
CCn1c(CNc2ccccc2)nnc1SCc1nc2ccc(Cl)cc2o1 | > 1000 | 5400 | 
CCC(=O)c1ccc(NC(=O)CSc2nnc(CNc3ccccc3)n2CC)cc1 | 400 | 1000 | remaining at 2 h [3]: 28%; Drug metabolism [17]: Active; Drug metabolism [18]: Active
CCn1c(CNc2ccccc2)nnc1SCc1nc2cc(C(F)(F)F)ccc2o1 | 360 | 360 | Tmax [4]: 19.8 min; Cmax [5]: 220 ng/mL; AUC [6]: 280 ng·h/mL; half-life [7]: 73.8 min; clearance [8]: 56 mL/min/kg; Vd [9]: 1.86 L/kg; bioavailability [10]: 9.2%
CCn1c(CNc2ccccc2)nnc1SCC(=O)Nc1ccc(C(=O)N(C)C)cc1 | > 1000 | > 10000 | 
CCCC(=O)c1ccc(NC(=O)CSc2nnc(CNc3ccccc3)n2CC)cc1 | 230 | 1100 | 
CCC(=O)c1ccc(N(C)C(=O)CSc2nnc(CNc3ccccc3)n2CC)cc1 | 580 | 2000 | remaining at 2 h [3]: 1.9%
CCOC(=O)c1cccc(NC(=O)CSc2nnc(CNc3ccccc3)n2CC)c1 | > 1000 | 2900 | 
CCn1c(CNc2ccccc2)nnc1SCC(=O)Nc1ccc(C#N)cc1 | > 1000 | 5100 | 
CCOC(=O)c1ccc(NC(=O)CSc2nnc(CNc3ccccc3)n2CC)cc1 | 330 | 1100 | 
CCn1c(CNc2ccccc2)nnc1SCC(=O)Nc1ccc(OC)cc1 | > 1000 | > 10000 | 
CCC(=O)c1ccc(NC(=O)CSc2nnc(CNc3ccccc3)n2CC)cn1 | 400 | 1500 | 
CCn1c(CNc2ccccc2)nnc1SCc1nc2cc(C)ccc2o1 | > 1000 | > 10000 | 
CCc1ccc2oc(CSc3nnc(CNc4ccccc4)n3CC)nc2c1 | > 1000 | 1800 | 
CCOC(=O)c1ccc(NC(=O)CSc2nnc(CSCc3ccccc3)n2CC)cc1 | 7600 | > 10000 | 
CCn1c(CNc2ccccc2)nnc1SCc1nc2cc(OC)ccc2o1 | > 1000 | 2700 | 
CCn1c(CNc2ccccc2)nnc1SCC(=O)Nc1ccc(S(C)(=O)=O)cc1 | > 1000 | > 10000 | 
CCn1c(CNc2ccccc2)nnc1SCc1nc2ccccc2o1 | > 1000 | > 10000 | 
CCC(=O)c1ccc(N(CC)C(=O)CSc2nnc(CNc3ccccc3)n2CC)cc1 | > 1000 | > 10000 | 
CCn1c(CNc2ccccc2)nnc1SCc1nc2cc(Cl)ccc2o1 | > 1000 | 2300 | remaining at 2 h [3]: 92%
CCn1c(CNc2ccccc2)nnc1SCC(=O)Nc1ccc(C(=O)NC)cc1 | > 1000 | > 10000 | 
